# The source made the active and inactive calls. No cut-off for these calls is given here.
# Experiments:
# [1] = biological target: 72 kDa type IV collagenase (Homo sapiens, UniProt P08253); assay: Inhibition of MMP2
# Procedure, shortened: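 Gelatinase A (MMP-2) with succinylated gelatin substrate and inhibitor in 50 mM sodium borate, pH 8.5, incubated 30 min at 37 °C. 0.03% trinitrobenzenesulfonic acid then added for a further 20 min. Absorbance read at 450 nm.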
# [2] = biological target: Aminopeptidase N (Sus scrofa) (UniProt P15145); assay: Inhibition of APN assessed as substrate hydrolysis by UV/vis spectrophotometer
# Chain of Aminopeptidase N (Sus scrofa) (P15145 whole entry, looked up): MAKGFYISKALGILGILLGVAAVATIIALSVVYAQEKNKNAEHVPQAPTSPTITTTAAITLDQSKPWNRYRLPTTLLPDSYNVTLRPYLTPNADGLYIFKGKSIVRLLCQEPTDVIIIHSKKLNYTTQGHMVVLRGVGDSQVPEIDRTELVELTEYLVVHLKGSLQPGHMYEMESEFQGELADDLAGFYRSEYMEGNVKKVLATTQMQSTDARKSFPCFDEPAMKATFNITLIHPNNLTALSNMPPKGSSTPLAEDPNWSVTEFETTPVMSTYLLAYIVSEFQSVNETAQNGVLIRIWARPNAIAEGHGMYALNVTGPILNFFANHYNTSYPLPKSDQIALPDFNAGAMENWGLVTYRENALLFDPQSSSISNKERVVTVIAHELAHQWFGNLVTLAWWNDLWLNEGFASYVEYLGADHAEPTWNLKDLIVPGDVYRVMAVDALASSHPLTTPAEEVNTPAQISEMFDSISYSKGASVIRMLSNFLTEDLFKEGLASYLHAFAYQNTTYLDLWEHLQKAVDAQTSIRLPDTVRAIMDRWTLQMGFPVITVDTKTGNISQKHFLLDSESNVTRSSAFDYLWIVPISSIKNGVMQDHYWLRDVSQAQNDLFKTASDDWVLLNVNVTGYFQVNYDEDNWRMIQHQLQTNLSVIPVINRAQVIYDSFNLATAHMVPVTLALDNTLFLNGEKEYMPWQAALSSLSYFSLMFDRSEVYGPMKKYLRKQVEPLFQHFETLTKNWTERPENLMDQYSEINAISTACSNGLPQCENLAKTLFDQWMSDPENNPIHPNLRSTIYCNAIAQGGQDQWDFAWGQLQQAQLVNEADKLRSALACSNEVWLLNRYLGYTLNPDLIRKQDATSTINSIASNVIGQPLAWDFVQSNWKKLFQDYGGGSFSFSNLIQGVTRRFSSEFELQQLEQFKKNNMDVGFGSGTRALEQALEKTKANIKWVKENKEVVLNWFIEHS
# [3] = system: HL-60; assay: Antiproliferative activity against human HL60 cells after 48 hrs by MTT assay; type: functional, cell-based
# Procedure, shortened: (§1)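 RPMI1640 with 10% FBS, 37 °C, 5% CO2. Cells seeded at 10,000 per well and grown 4 h in complete medium. Compound added at 1600, 800, 400, 200 or 100 µg/ml for 48 h. 0.5% MTT then added for 4 h, formazan dissolved in DMSO over 15 min, OD read at 570 nm. IC50 taken as concentration giving 50% growth inhibition.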
# [4] = system: K562; assay: Antiproliferative activity against human K562 cells after 48 hrs by MTT assay; type: functional, cell-based; procedure, shortened: as §1
# [5] = system: SK-OV-3; assay: Antiproliferative activity against human SKOV3 cells after 48 hrs by MTT assay; type: functional, cell-based; conditions: SK-OV-3, 48 h; procedure, shortened: as §1
# Chain of 72 kDa type IV collagenase (P08253 whole entry): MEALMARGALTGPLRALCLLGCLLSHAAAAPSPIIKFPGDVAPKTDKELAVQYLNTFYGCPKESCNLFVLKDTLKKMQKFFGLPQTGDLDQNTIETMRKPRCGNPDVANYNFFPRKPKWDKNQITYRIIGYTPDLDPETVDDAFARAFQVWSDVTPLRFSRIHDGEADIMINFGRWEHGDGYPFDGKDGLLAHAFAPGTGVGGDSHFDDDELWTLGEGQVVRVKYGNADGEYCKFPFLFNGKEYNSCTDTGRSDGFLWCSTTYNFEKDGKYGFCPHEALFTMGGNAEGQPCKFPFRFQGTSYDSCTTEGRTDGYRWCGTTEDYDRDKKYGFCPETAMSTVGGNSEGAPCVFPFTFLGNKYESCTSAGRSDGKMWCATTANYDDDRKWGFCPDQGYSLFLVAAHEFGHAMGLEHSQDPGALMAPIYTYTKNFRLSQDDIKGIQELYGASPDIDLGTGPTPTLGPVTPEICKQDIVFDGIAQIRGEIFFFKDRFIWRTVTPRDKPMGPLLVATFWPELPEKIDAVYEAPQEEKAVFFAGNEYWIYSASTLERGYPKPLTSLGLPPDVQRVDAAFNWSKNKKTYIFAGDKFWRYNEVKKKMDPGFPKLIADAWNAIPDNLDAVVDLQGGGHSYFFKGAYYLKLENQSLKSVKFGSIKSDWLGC
Compound,IC50 [1] [µM],IC50 [2],Activity [3],Activity [4],IC50 [5] [µM]
Cc1nc2ccccc2n(CC(=O)N[C@@H](Cc2ccccc2)C(=O)Nc2ccc(F)cc2)c1=O,124,Not Active,,,
COC(=O)C(CC(C)C)NC(=O)[C@@H](Cc1ccccc1)NC(=O)Cn1c(=O)c(C)nc2ccccc21 (stereo not given in full),1750,Not Active,,,
Cc1nc2ccccc2n(CC(=O)N[C@@H](Cc2ccccc2)C(=O)Nc2ccc(F)c(F)c2)c1=O,24.2,Not Active,,,
COC(=O)CCCCCNC(=O)[C@H](Cc1ccccc1)NC(=O)Cn1c(=O)c(C)nc2ccccc21,11500,Not Active,,,
CCCNC(=O)[C@H](Cc1ccccc1)NC(=O)Cn1c(=O)c(C)nc2ccccc21,56.6,Not Active,,,
Cc1nc2ccccc2n(CC(=O)N[C@@H](Cc2ccccc2)C(=O)NC(C)C)c1=O,9430,Not Active,,,
CCN(CC)C(=O)[C@H](Cc1ccccc1)NC(=O)Cn1c(=O)c(C)nc2ccccc21,105,Not Active,,,
Cc1ccccc1NC(=O)[C@H](Cc1ccccc1)NC(=O)Cn1c(=O)c(C)nc2ccccc21,37.3,Not Active,,,
CCCCNC(=O)[C@H](Cc1ccccc1)NC(=O)Cn1c(=O)c(C)nc2ccccc21,106,Not Active,,,
COC(=O)CCCNC(=O)[C@H](Cc1ccccc1)NC(=O)Cn1c(=O)c(C)nc2ccccc21,2760,Not Active,,,
Cc1nc2ccccc2n(CC(=O)N[C@@H](Cc2ccccc2)C(=O)Nc2ccc(Br)cc2)c1=O,2000,Not Active,,,
Cc1nc2ccccc2n(CC(=O)N[C@@H](Cc2ccccc2)C(=O)Nc2cccnc2)c1=O,30,Not Active,,,
Cc1ccc(NC(=O)[C@H](Cc2ccccc2)NC(=O)Cn2c(=O)c(C)nc3ccccc32)cc1,10.5,Not Active,inactive,inactive,1980
Cc1nc2ccccc2n(CC(=O)N[C@@H](Cc2ccccc2)C(=O)Nc2ccc(Cl)cc2)c1=O,624,Not Active,,,
Cc1nc2ccccc2n(CC(=O)N[C@@H](Cc2ccccc2)C(=O)Nc2ccc(F)c(Cl)c2)c1=O,1360,Not Active,,,
Cc1nc2ccccc2n(CC(=O)N[C@@H](Cc2ccccc2)C(=O)Nc2ccccc2)c1=O,58.1,Not Active,,,
Cc1cccc(NC(=O)[C@H](Cc2ccccc2)NC(=O)Cn2c(=O)c(C)nc3ccccc32)c1,6460,Not Active,,,
Cc1nc2ccccc2n(CC(=O)N[C@@H](Cc2ccccc2)C(=O)Nc2ccc(Cl)c(Cl)c2)c1=O,26.2,Not Active,inactive,inactive,3020
COc1ccc(/C=C/C(=O)N2C[C@@H](NC(=O)c3cccnc3)C[C@H]2C(=O)NO)cc1OC,5.6,Not Active,,,210

# Reference: ChEMBL document CHEMBL1156901, “Novel matrix metalloproteinase inhibitors derived from quinoxalinone scaffold (Part I)” (Bioorg Med Chem, 2010)
